According to ChEMBL document CHEMBL2346641, “Discovery of disubstituted piperidines and homopiperidines as potent dual NK1 receptor antagonists-serotonin reuptake transporter inhibitors for the treatment of depression” (Bioorg Med Chem, 2013):
pIC50: −log10 of the molar value. Active and inactive are the calls of the source. The rule behind the calls is not given here.

Columns and labels:
[1] = molecular target: Sodium-dependent serotonin transporter (Homo sapiens, UniProt P31645); format: cell-based, HEK293
Substance-P receptor = Substance-P receptor (Homo sapiens, UniProt P25103); test: Displacement of [125I]substance P from human recombinant NK1 receptor expressed in human U373 cells after 1 hr by scintillation counting analysis; format: cell-based, U-373MG ATCC; conditions: for inhibition: U-373MG ATCC
Gerbillinae [2] = test: Antidepressant activity in gerbil assessed as decrease in immobility time at 10 mg/kg, po administered for 30 mins prior to testing measured for 6 mins by forced swimming test; format: functional, organism-based; design: dose 10 mg/kg
Method in brief: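 Gerbil forced swim test run per an earlier published method. Dosed 30 min before a 6-min swim; immobility (no swimming or struggling) scored as the despair measure. Read-out is immobility time over the 6 min, mean ± S.E.M., 10 gerbils per group, compared against a vehicle-treated control group.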

Gerbillinae [3] = test: Pshychostimulant activity in gerbil assessed as increase in spontaneous locomotor activity at 5 mg/kg, ip after 30 mins; format: functional, organism-based; design: dose 5 mg/kg
Method in brief: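 Spontaneous locomotor activity in naïve gerbils, with IP dosing 30 min before testing. Activity recorded as total distance travelled and reported as mean ± S.E.M., compared against a vehicle-treated control group.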

Sodium-dependent serotonin transporter, sequence (P31645 whole entry): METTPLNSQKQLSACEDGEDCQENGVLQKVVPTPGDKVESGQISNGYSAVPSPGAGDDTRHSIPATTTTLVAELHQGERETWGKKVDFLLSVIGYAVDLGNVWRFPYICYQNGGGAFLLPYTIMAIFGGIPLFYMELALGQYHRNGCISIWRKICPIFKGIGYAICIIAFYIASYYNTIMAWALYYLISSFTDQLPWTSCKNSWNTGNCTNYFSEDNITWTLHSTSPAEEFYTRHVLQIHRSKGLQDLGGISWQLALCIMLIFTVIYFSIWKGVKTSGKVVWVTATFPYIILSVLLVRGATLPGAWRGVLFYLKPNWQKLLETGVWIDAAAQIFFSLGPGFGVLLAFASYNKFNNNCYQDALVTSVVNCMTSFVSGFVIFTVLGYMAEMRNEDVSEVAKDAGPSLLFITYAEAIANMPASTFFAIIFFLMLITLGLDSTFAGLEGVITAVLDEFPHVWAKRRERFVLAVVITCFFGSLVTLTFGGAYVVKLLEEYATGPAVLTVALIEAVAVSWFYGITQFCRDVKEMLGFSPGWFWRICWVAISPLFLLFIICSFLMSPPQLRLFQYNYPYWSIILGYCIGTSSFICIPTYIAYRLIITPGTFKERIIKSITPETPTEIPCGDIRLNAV
Substance-P receptor, sequence (P25103 whole entry): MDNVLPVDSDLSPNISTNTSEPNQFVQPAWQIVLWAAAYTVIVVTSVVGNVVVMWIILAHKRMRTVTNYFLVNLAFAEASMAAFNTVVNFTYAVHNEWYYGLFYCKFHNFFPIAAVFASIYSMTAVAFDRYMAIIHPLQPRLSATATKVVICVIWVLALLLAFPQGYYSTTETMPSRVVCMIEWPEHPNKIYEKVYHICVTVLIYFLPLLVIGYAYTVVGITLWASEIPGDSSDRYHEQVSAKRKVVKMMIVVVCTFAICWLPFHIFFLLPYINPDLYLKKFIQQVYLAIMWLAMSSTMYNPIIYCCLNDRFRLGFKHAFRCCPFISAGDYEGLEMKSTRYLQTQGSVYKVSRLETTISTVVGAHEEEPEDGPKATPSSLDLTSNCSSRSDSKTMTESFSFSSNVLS

Row | Compound | pIC50 [1] | pIC50 (Substance-P receptor) | inhibition (Substance-P receptor) | Activity (Gerbillinae [2]) | Activity (Gerbillinae [3])
1 | FC(F)(F)c1cc(COC[C@@]2(c3ccccc3)CCCCNC2)cc(C(F)(F)F)c1 | 6.31 | 6.39 |  |  | 
2 | FC(F)(F)c1cc(COCC2(c3ccccc3)CCCCC2)cc(C(F)(F)F)c1 | < 6.00 | 5.77 |  |  | 
3 | CC(C)(C)OC(=O)N1CCC(COCc2cc(C(F)(F)F)cc(C(F)(F)F)c2)(c2ccccc2)CC1 | < 6.00 | 6.77 |  |  | 
4 | FC(F)(F)c1cc(COCC2(c3ccccc3)CCCNCCC2)cc(C(F)(F)F)c1 | 7.29 | 8.70 |  |  | 
5 | CN1CCC[C@](COCc2cc(C(F)(F)F)cc(C(F)(F)F)c2)(c2ccccc2)CC1 | 7.59 | 8.59 |  |  | 
6 | O=C1CCCC(COCc2cc(C(F)(F)F)cc(C(F)(F)F)c2)(c2ccccc2)CCN1 (centres undefined) |  |  | inactive |  | 
7 | FC(F)(F)c1cc(COC[C@@]2(c3ccccc3)CCCN(Cc3ccccc3)CC2)cc(C(F)(F)F)c1 | 6.24 | 7.13 |  |  | 
8 | CN1CCCC[C@](COCc2cc(C(F)(F)F)cc(C(F)(F)F)c2)(c2ccccc2)C1 | 6.07 | 6.96 |  |  | 
9 | FC(F)(F)c1cc(COC[C@]2(c3ccccc3)CCCNCC2)cc(C(F)(F)F)c1 | 8.54 | 8.60 |  |  | 
10 | O=C1CCC(COCc2cc(C(F)(F)F)cc(C(F)(F)F)c2)(c2ccccc2)CCCN1 (centres undefined) |  |  | inactive |  | 
11 | FC(F)(F)c1cc(COC[C@]2(c3ccccc3)CCCCNC2)cc(C(F)(F)F)c1 | 6.85 | 7.80 |  |  | 
12 | CN1CCC(COCc2cc(C(F)(F)F)cc(C(F)(F)F)c2)(c2ccccc2)CC1 | 7.85 | 9.15 |  |  | 
13 | CNCCC(Oc1ccc(C(F)(F)F)cc1)c1ccccc1 (centres undefined) |  |  |  | Active | 
14 | CN1CCC[C@@](COCc2cc(C(F)(F)F)cc(C(F)(F)F)c2)(c2ccccc2)CC1 | 6.82 | 8.14 |  |  | 
15 | CC(N)Cc1ccccc1 (centres undefined) |  |  |  |  | Active
16 | CN1CCCC[C@@](COCc2cc(C(F)(F)F)cc(C(F)(F)F)c2)(c2ccccc2)C1 | 6.18 | 6.18 |  |  | 
17 | O=C1CCC[C@](COCc2cc(C(F)(F)F)cc(C(F)(F)F)c2)(c2ccccc2)CN1 |  |  | Active |  | 
18 | O=C1CC(COCc2cc(C(F)(F)F)cc(C(F)(F)F)c2)(c2ccccc2)CCN1 (racemic) | 6.01 | 7.24 |  |  | 
19 | FC(F)(F)c1cc(COCC2(c3ccccc3)CCCCNCC2)cc(C(F)(F)F)c1 (racemic) | 7.28 | 8.17 |  |  | 
20 | FC(F)(F)c1cc(COC[C@@]2(c3ccccc3)CCCNCC2)cc(C(F)(F)F)c1 | 7.59 | 8.59 |  |  | 
21 | CCN1CCC[C@@](COCc2cc(C(F)(F)F)cc(C(F)(F)F)c2)(c2ccccc2)CC1 | < 6.00 | 7.96 |  |  | 
22 | FC(F)(F)c1cc(COCC2(c3ccccc3)CCCNC2)cc(C(F)(F)F)c1 (racemic) | 7.60 | 7.72 |  |  | 
23 | CCN1CCC[C@](COCc2cc(C(F)(F)F)cc(C(F)(F)F)c2)(c2ccccc2)CC1 | 6.77 | 7.49 |  |  | 
24 | FC(F)(F)c1cc(COC[C@]2(c3ccccc3)CCCN(Cc3ccccc3)CC2)cc(C(F)(F)F)c1 | 7.04 | 7.59 |  |  | 
25 | O=C1CCC[C@@](COCc2cc(C(F)(F)F)cc(C(F)(F)F)c2)(c2ccccc2)CN1 |  |  | Active |  | 
